Measured values taken from ChEMBL document CHEMBL4706489, “Hydrogen sulfide releasing oridonin derivatives induce apoptosis through extrinsic and intrinsic pathways” (Eur J Med Chem, 2020).
Active and inactive are the calls of the source. The calls are words filed in the database; no cut-off is given here.

Key:
K562 [1] = experiment: Induction of apoptosis in human K562 cells assessed as increase in Bax protein expression at 1 uM after 24 hrs by chemiluminescence based apoptosis array method; format: functional, cell-based
Procedure, shortened: (§1)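 K562 cells were treated with 1 test agent for 24 h. Diluted total-cell lysates were applied to a human apoptosis antibody array covering 35 apoptosis-related proteins for 24 h. Unbound protein was washed off, and arrays were probed with a biotinylated detection antibody for 1 h. Relative expression was read from chemiluminescent signal by digital imaging.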

[2] = Selectivity ratio of IC50 for cytotoxicity against human PBMC cells to IC50 for antiproliferative activity against human HepG2 cells; format: toxicity, cell-based; conditions: read-out: Ratio IC50
HepG2 [3] = experiment: Induction of apoptosis in human HepG2 cells assessed as necrotic cells at 1 uM after 48 hrs by annexin V FITC and propidium iodide staining based flow cytometric analysis (reference value: 0.89%); format: functional
K562 [4] = experiment: Induction of apoptosis in human K562 cells assessed as decrease in C-IAP1 protein expression at 1 uM after 24 hrs by chemiluminescence based apoptosis array method; format: functional, cell-based; procedure, shortened: as §1
HepG2 [5] = experiment: Induction of cell cycle arrest in human HepG2 cells assessed as accumulation at G1 phase at 0.5 uM after 48 hrs by propidium iodide staining based flow cytometric analysis (reference value: 49.46 to 50.3%); format: functional
Procedure, shortened: (§2)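 HepG2 cells were treated with 0, 0.50, 1.0 or 2.0 test agent for 48 h. Cells were washed in cold PBS and fixed in 70% ethanol at −20 °C overnight. DNA-content distribution was measured by flow cytometry. Mean ± SD, three independent experiments.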

K562 [6] = experiment: Induction of cell cycle arrest in human K562 cells assessed as accumulation at S phase at 0.5 uM after 48 hrs by propidium iodide staining based flow cytometric analysis (reference value: 44.73 to 45.96%); format: functional
MCF7 = experiment: Antiproliferative activity against human MCF7 cells assessed as reduction in cell viability after 72 hrs by MTT assay; conditions: MCF7, 72 h
K562 [7] = experiment: Induction of apoptosis in human K562 cells assessed as decrease in XIAP protein expression at 1 uM after 24 hrs by chemiluminescence based apoptosis array method; format: functional, cell-based; procedure, shortened: as §1
K562 [8] = experiment: Induction of apoptosis in human K562 cells assessed as late apoptotic cells at 1 uM after 48 hrs by annexin V FITC and propidium iodide staining based flow cytometric analysis (reference value: 0.42%); format: functional
HepG2 [9] = experiment: Induction of apoptosis in human HepG2 cells assessed as late apoptotic cells at 2 uM after 48 hrs by annexin V FITC and propidium iodide staining based flow cytometric analysis (reference value: 3.17%); format: functional
HepG2 [10] = experiment: Induction of apoptosis in human HepG2 cells assessed as early apoptotic cells at 2 uM after 48 hrs by annexin V FITC and propidium iodide staining based flow cytometric analysis (reference value: 2.89%); format: functional
[11] = Cytotoxicity against human PBMC cells assessed as cell viability after 72 hrs by MTT assay
HepG2 [12] = experiment: Induction of cell cycle arrest in human HepG2 cells assessed as accumulation at S phase at 1 uM after 48 hrs by propidium iodide staining based flow cytometric analysis (reference value: 33.22 to 33.58%); format: functional
HepG2 [13] = experiment: Induction of apoptosis in human HepG2 cells assessed as viable cells at 1 uM after 48 hrs by annexin V FITC and propidium iodide staining based flow cytometric analysis (reference value: 93.5%); format: functional; conditions: read-out: Activity
K562 [14] = experiment: Induction of apoptosis in human K562 cells assessed as necrotic cells at 0.5 uM after 48 hrs by annexin V FITC and propidium iodide staining based flow cytometric analysis (reference value: 0.69%); format: functional
K562 [15] = experiment: Induction of cell cycle arrest in human K562 cells assessed as accumulation at G1 phase at 1 uM after 48 hrs by propidium iodide staining based flow cytometric analysis (reference value: 43.24 to 43.37%); format: functional
K562 [16] = experiment: Induction of apoptosis in human K562 cells assessed as decrease in C-IAP2 protein expression at 1 uM after 24 hrs by chemiluminescence based apoptosis array method; format: functional, cell-based; procedure, shortened: as §1
K562 [17] = experiment: Induction of apoptosis in human K562 cells assessed as viable cells at 0.5 uM after 48 hrs by annexin V FITC and propidium iodide staining based flow cytometric analysis (reference value: 96.76%); format: functional; conditions: read-out: Activity
HepG2 (human) = experiment: Induction of apoptosis in human HepG2 cells after 48 hrs by annexin V FITC and propidium iodide staining based flow cytometric analysis; conditions: dose 0.5-2 µM
HepG2 [18] = experiment: Induction of apoptosis in human HepG2 cells assessed as late apoptotic cells at 1 uM after 48 hrs by annexin V FITC and propidium iodide staining based flow cytometric analysis (reference value: 3.17%); format: functional
HepG2 [19] = experiment: Induction of cell cycle arrest in human HepG2 cells assessed as accumulation at G2 phase at 0.5 uM after 48 hrs by propidium iodide staining based flow cytometric analysis (reference value: 16.48 to 16.97%); format: functional; procedure, shortened: as §2
B16 = experiment: Antiproliferative activity against mouse B16 cells assessed as reduction in cell viability after 72 hrs by MTT assay; conditions: B16, 72 h
K562 [20] = experiment: Induction of apoptosis in human K562 cells assessed as increase in cleaved caspase-3 at 1 uM after 24 hrs by chemiluminescence based apoptosis array method; format: functional, cell-based; procedure, shortened: as §1
L02 = experiment: Cytotoxicity against human L02 cells assessed as cell viability after 72 hrs by MTT assay; conditions: L02, 72 h
K562 [21] = experiment: Induction of apoptosis in human K562 cells assessed as necrotic cells at 2 uM after 48 hrs by annexin V FITC and propidium iodide staining based flow cytometric analysis (reference value: 0.69%); format: functional
HepG2 [22] = experiment: Induction of mitochondrial membrane potential loss in human HepG2 cells after 48 hrs by JC1 staining based flow cytometric analysis; format: functional, cell-based; conditions: dose 0.5-2 µM
Procedure, shortened: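 K562 and HepG2 cells in 6-well plates were exposed for 48 h at 0, 0.50, 1.0 and 2.0 µM, with DMSO vehicle control. After trypsinization, cells were stained with JC-1 (0.5 mg/mL) at 37 °C in darkness for 30 min, then washed with PBS. Membrane potential was read by flow cytometry. Mean ± SD, three independent experiments.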

K562 [23] = experiment: Induction of apoptosis in human K562 cells assessed as increase in DR5 protein expression at 1 uM after 24 hrs by chemiluminescence based apoptosis array method; format: functional, cell-based; procedure, shortened: as §1
HepG2 [24] = experiment: Induction of apoptosis in human HepG2 cells assessed as necrotic cells at 0.5 uM after 48 hrs by annexin V FITC and propidium iodide staining based flow cytometric analysis (reference value: 0.89%); format: functional
K562 [25] = experiment: Induction of apoptosis in human K562 cells after 48 hrs by annexin V FITC and propidium iodide staining based flow cytometric analysis; conditions: dose 0.5-2 µM
K562 [26] = experiment: Induction of apoptosis in human K562 cells assessed as decrease in livin protein expression at 1 uM after 24 hrs by chemiluminescence based apoptosis array method; format: functional, cell-based; procedure, shortened: as §1
K562 [27] = experiment: Induction of apoptosis in human K562 cells assessed as early apoptotic cells at 0.5 uM after 48 hrs by annexin V FITC and propidium iodide staining based flow cytometric analysis (reference value: 2.13%); format: functional

For `C=C1C(=O)[C@]23[C@H](OC(=O)CCC(=O)OCCCCCCOc4ccc(-c5cc(=S)ss5)cc4)[C@H]1CC[C@H]2[C@@]12CO[C@@]3(O)[C@@H](O)[C@@H]1C(C)(C)CC[C@@H]2OC(C)=O`, the Activity (K562 [1]) was “Active”, the selectivity ratio [2] was 20 and the Activity (HepG2 [3]) was 1.26%. The Activity (K562 [4]) was “Active”, the Activity (HepG2 [5]) was 55.35% and the Activity (K562 [6]) was 50.32%. The IC50 (MCF7) was 16.1 µM, the Activity (K562 [7]) was “Active” and the Activity (K562 [8]) was 8.38%. For the same molecule, the Activity (HepG2 [9]) was 37.6%, the Activity (HepG2 [10]) was 26.44% and the IC50 [11] was over 50 µM. For the same molecule, the Activity (HepG2 [12]) was 27.19%, the viability at 1 µM (HepG2 [13]) was 60.5% and the Activity (K562 [14]) was 1.1%. The Activity (K562 [15]) was 34.14%, the Activity (K562 [16]) was “Active” and the viability at 0.5 µM (K562 [17]) was 87%. The Activity (HepG2 (human)) was “Dose-dependent effect”, the Activity (HepG2 [18]) was 12.72% and the Activity (HepG2 [19]) was 13.24%. For the same molecule, the IC50 (B16) was 12.9 µM, the Activity (K562 [20]) was “Active” and the IC50 (L02) was 17.6 µM. The Activity (K562 [21]) was 1.57%, the Activity (HepG2 [22]) was “Dose-dependent effect” and the Activity (K562 [23]) was “Active”. The Activity (HepG2 [24]) was 2.7%, the Activity (K562 [25]) was “Dose-dependent effect” and the Activity (K562 [26]) was “Active”. The Activity (K562 [27]) was 7.1%.
